Measurements published in ChEMBL document CHEMBL1125346, “Guanidinophenyl-substituted enol lactones as selective, mechanism-based inhibitors of trypsin-like serine proteases” (J Med Chem, 1992).

Key:
[1] = target: Plasminogen (Homo sapiens) (UniProt P00747); assay: Second order rate constant against plasmin
Outline: (§1)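 Competitive substrate assay: lactone (DMSO, final 10% v/v) and chromogenic substrate combined in buffer, enzyme added, absorbance followed to steady state. Turnover-corrected semilog plot gives kobs; I0 vs I0/kobs replot (eq 6) with separately determined Km yields Ki and ka. Where no burst was seen, Ki was estimated from Km(app) replots using 15-s initial velocities. Buffers and substrates as in incubation assay.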

[2] = target: T1, Neutrophil elastase (Homo sapiens) (UniProt P08246); assay: Time to reach maximum percent inhibition by the compound was determined against human neutrophil elastase HNE(66 nM); format: functional
T1 sequence (whole entry): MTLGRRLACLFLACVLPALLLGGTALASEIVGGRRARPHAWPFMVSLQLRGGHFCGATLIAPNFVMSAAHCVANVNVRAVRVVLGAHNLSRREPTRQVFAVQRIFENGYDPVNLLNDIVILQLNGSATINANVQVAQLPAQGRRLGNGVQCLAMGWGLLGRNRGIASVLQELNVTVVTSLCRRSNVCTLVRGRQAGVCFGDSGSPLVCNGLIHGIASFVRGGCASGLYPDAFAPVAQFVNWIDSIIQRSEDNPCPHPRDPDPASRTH
Outline: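 HNE was incubated with excess lactone in 10% final DMSO. Aliquots drawn during 2 h went into MeO-Suc-Ala-Ala-Pro-Val-pNA (150 μM) in 0.1 M phosphate, 0.5 M NaCl, pH 7.4, read at 410 nm. Activity was set relative to a lactone-free control, and the time (min) to peak inhibition was noted.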

[3] = target: T2, Urokinase-type plasminogen activator (Homo sapiens, UniProt P00749)
[4] = target: Plasminogen (Homo sapiens) (UniProt P00747); assay: Time to reach maximum percent inhibition by the compound was determined against plasmin(625 nM); format: functional
Outline: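 Plasmin plus excess lactone (10% final DMSO) was sampled over 2 h into Ts-Gly-Pro-Lys-pNA (157.4 μM) in 0.05 M phosphate, pH 7.8. The slope at 404 nm, relative to an enzyme-only control, gave residual activity. Minutes needed to reach maximal inhibition were reported.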

[5] = target: T3, Serine protease 1 (Bos taurus) (UniProt P00760); assay: Time to reach maximum percent inhibition by the compound was determined against trypsin (14.6 nM); format: functional
T3 sequence (whole entry): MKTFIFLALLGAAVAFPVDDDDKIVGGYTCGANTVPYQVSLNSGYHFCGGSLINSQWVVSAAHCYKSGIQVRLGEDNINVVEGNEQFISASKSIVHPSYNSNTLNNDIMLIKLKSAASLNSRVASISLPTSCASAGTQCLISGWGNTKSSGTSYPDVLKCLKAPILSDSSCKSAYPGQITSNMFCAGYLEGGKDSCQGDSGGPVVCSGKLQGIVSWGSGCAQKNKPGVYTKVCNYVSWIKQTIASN
Outline: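 Trypsin was incubated with excess lactone added from DMSO stock (10% final DMSO). Aliquots taken over 2 h were diluted into Z-Val-Gly-Arg-pNA (155 μM) in 0.2 M phosphate, pH 7.2, and read at 404 nm. Activity came from the absorbance slope versus a no-lactone control. Reported are minutes to maximal inhibition and minutes it persisted; ∞ means no recovery within 2 h.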

[6] = target: Chymotrypsinogen A (Bos taurus) (UniProt P00766); assay: Time for which maximum percent inhibition persists was determined against alpha-chymotrypsin (17 nM); format: functional
Outline: (§2)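 Enzyme incubated with excess lactone added from DMSO stock (final 10% DMSO); aliquots over 2 h diluted into substrate: chymotrypsin Suc-AAPF-pNA 315 µM, pH 7.2, 410 nm; t-PA Spectrozyme t-PA 0.2 mM, Tris-imidazole pH 8.4, 405 nm; HNE MeO-Suc-AAPV-pNA 150 µM, pH 7.4, 410 nm; plasmin Ts-GPK-pNA 157.4 µM, pH 7.8, 404 nm; thrombin Ts-GPR-pNA 75 µM, pH 8.0, 408 nm; trypsin Z-VGR-pNA 155 µM, pH 7.2, 404 nm. Activity given relative to a no-lactone control. Some runs used a 10-min substrate-free delay after dilution. ∞ means no recovery over 2 h.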

[7] = target: Plasminogen (Homo sapiens) (UniProt P00747); assay: Maximum percent inhibition by the compound was determined against plasmin(625 nM); outline: as §2
[8] = Ratio of initial inhibitor concentration to initial trypsin concentration
Outline: (§3)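 Ratio I0/E0 of lactone to enzyme in the 2-h incubation assay; lactone added from DMSO stock to buffered enzyme (final 10% DMSO).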

[9] = target: T2, Urokinase-type plasminogen activator; assay: Decylation rate constant against Urokinase-type plasminogen activator
[10] = target: T1, Neutrophil elastase (Homo sapiens); assay: Maximum percent inhibition by the compound was determined against human neutrophil elastase HNE(66 nM); outline: as §2
[11] = Ratio of initial inhibitor concentration to initial Plasmin concentration; outline: as §3
[12] = target: Prothrombin (Homo sapiens) (UniProt P00734); assay: Maximum percent inhibition by the compound was determined against thrombin (1.93 nM); outline: as §2
[13] = target: Plasminogen (Homo sapiens) (UniProt P00747); assay: Acylation rate constant against plasmin; outline: as §1
[14] = Ratio of initial inhibitor concentration to initial Chymotrypsinogen concentration; outline: as §3
[15] = target: Tissue-type plasminogen activator (Homo sapiens) (UniProt P00750); assay: Time to reach maximum percent inhibition by the compound was determined against Tissue plasminogen activator (19.4 nM); format: functional
Tissue-type plasminogen activator (Homo sapiens), sequence (P00750 36-562 limits assumed): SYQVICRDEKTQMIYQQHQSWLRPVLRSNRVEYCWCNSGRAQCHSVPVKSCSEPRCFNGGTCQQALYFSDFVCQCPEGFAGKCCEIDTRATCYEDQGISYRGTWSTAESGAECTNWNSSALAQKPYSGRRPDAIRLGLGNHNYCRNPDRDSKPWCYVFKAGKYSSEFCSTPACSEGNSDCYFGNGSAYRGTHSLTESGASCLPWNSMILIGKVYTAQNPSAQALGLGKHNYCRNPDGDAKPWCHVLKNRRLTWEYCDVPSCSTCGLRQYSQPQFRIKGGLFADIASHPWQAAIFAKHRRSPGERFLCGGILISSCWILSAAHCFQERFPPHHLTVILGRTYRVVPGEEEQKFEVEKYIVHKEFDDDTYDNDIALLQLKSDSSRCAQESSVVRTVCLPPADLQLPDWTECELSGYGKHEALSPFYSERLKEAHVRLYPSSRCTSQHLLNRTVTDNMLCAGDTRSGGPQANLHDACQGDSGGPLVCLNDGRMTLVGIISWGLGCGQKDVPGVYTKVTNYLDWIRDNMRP
Outline: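 Tissue plasminogen activator was exposed to excess lactone (10% final DMSO). Over 2 h, aliquots were diluted into Spectrozyme t-PA (0.2 mM) in Tris-imidazole, I 0.3, pH 8.4. Hydrolysis at 405 nm gave residual activity relative to an enzyme-only control. The time (min) to reach maximal percent inhibition was recorded.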

[16] = target: Prothrombin (Homo sapiens) (UniProt P00734); assay: Time to reach maximum percent inhibition by the compound was determined against thrombin (1.93 nM); format: functional
Outline: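 Thrombin was incubated with excess lactone (DMSO, 10% final). Aliquots over 2 h were diluted into Ts-Gly-Pro-Arg-pNA (75 μM) in 0.05 M phosphate, 0.01 M EDTA, 10 g/L PEG 8000, 10 mg/L aprotinin, pH 8.0, and read at 408 nm against a no-lactone control. Time to maximal inhibition was recorded.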

[17] = target: Plasminogen (Homo sapiens) (UniProt P00747); assay: Time for which maximum percent inhibition persists was determined against plasmin(625 nM); * =no enzyme activity was recovered over 2 h; format: functional; outline: as §2
[18] = target: Tissue-type plasminogen activator (Homo sapiens) (UniProt P00750); assay: Maximum percent inhibition by the compound was determined against Tissue plasminogen activator (19.4 nM); outline: as §2
[19] = target: Chymotrypsinogen A (Bos taurus) (UniProt P00766); assay: Maximum percent inhibition by the compound was determined against Chymotrypsinogen (17 nM); outline: as §2
[20] = target: Plasminogen (Homo sapiens) (UniProt P00747); assay: Substrate binding constant against plasmin; outline: as §1
[21] = target: T4, Serine protease 1 (Bos taurus, UniProt P00760); assay: Decylation rate constant against trypsin
T4 sequence (P00760 whole entry): T3 sequence (whole entry)
Outline: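 Trypsin incubated 30–45 min with excess lactone (same I0/E0 as incubation assay). Free inhibitor removed by two 1-h centrifugations at 0 °C. Activity recovery followed at room temperature against an inhibitor-free control carried through the same treatment; kd is the slope of ln remaining activity vs time. Substrate Z-Val-Gly-Arg-pNA 155 µM, 0.2 M phosphate pH 7.2, 404 nm.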

[22] = target: Chymotrypsinogen A (Bos taurus) (UniProt P00766); assay: Time to reach maximum percent inhibition by the compound was determined against alpha-chymotrypsin (17 nM); format: functional
Outline: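 α-Chymotrypsin with excess lactone (DMSO, 10% final) was sampled over 2 h into Suc-Ala-Ala-Pro-Phe-pNA (315 μM) in 0.2 M phosphate, pH 7.2. Absorbance at 410 nm gave the remaining activity versus a control without lactone. Minutes to maximal inhibition were taken.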

[23] = Ratio of initial inhibitor concentration to initial urokinase concentration; outline: as §3
[24] = target: Tissue-type plasminogen activator (Homo sapiens) (UniProt P00750); assay: Time for which maximum percent inhibition persists was determined against Tissue plasminogen activator (19.4 nM); format: functional; outline: as §2
[25] = Ratio of initial inhibitor concentration to initial t-PA concentration; outline: as §3
[26] = target: T3, Serine protease 1 (Bos taurus); assay: Acylation rate constant against trypsin; outline: as §1
[27] = target: T2, Urokinase-type plasminogen activator; remark: listed apart in the source
[28] = target: T3, Serine protease 1 (Bos taurus); assay: Substrate binding constant against trypsin; outline: as §1
[29] = Ratio of initial inhibitor concentration to initial HNE concentration; outline: as §3
[30] = target: T2, Urokinase-type plasminogen activator; remark: listed apart in the source
[31] = Ratio of initial inhibitor concentration to initial thrombin concentration; outline: as §3
[32] = target: T3, Serine protease 1 (Bos taurus); assay: Second order rate constant against trypsin; outline: as §1

Plasminogen (Homo sapiens), sequence (P00747 97-580 limits assumed): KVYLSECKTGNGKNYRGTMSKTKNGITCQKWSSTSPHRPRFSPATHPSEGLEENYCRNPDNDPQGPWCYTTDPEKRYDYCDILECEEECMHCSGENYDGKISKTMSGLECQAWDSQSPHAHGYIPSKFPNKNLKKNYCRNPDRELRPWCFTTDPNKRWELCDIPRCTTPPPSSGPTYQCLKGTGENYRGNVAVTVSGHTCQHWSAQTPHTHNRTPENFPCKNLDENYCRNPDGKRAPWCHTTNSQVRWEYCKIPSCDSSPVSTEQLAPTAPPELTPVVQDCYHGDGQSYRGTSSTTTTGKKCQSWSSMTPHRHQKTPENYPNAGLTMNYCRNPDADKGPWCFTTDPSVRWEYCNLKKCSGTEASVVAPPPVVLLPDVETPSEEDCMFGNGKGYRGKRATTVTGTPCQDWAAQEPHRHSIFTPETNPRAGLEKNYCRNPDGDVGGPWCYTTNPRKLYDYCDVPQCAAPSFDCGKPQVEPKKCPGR
Plasminogen (Homo sapiens), sequence (P00747 581-810 limits assumed): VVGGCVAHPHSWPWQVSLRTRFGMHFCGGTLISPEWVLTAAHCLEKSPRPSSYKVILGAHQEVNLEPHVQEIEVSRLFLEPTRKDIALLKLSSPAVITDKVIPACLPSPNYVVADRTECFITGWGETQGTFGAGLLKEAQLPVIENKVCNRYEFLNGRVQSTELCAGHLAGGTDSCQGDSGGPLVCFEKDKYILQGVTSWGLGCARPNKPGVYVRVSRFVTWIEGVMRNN

`C=C1CC(c2ccc(NC(=N)N)cc2)CC(=O)O1` (configuration not stated) showed a Rate [1] of 1.5 ka/Ks, a TIME [2] of 0.5 h and a Rate [3] of 2 ka/Ks. It also gave a TIME [4] of 0 h, a TIME [5] of 0.333 h and a TIME [6] of 0.75 h. It also gave an inhibition [7] of 79%, a Ratio [8] of 86 Io/Eo and a Kd [9] of 0.009 min⁻¹. For the same compound, the inhibition [10] was 27%, the Ratio [11] was 16 Io/Eo and the inhibition [12] was 40%. The Ka [13] was 97 min⁻¹, the Ratio [14] was 118 Io/Eo and the TIME [15] was 0.25 h. For the same compound, the TIME [16] was 0.25 h, the TIME [17] was “No enzyme activity” and the inhibition [18] was 24%. The inhibition [19] was 34%, the Ks [20] was 63.7 µM and the Kd [21] was 0.002 min⁻¹. The TIME [22] was 0 h, the Ratio [23] was 50 Io/Eo and the TIME [24] was 0.5 h. The Ratio [25] was 100 Io/Eo, the Ka [26] was 91 min⁻¹ and the Ka [27] was 0.24 min⁻¹. It also gave a Ks [28] of 9.4 µM, a Ratio [29] of 36 Io/Eo and a Ks [30] of 0.12 µM. It also gave a Ratio [31] of 518 Io/Eo and a Rate [32] of 10 ka/Ks.
